Active and inactive are the calls of the source. The rule behind the calls is not given here.
Experiments:
[1] = Inhibition of TNF-alpha induced NF-kappaB activation in human A549 cells after 7 hrs by Bright-Glo luciferase reporter gene assay; assay type: cell-based; conditions: Homo sapiens, A549, 7 h; read-out: IC50
Summary of the method: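 A549 cells transiently cotransfected with an NF-κB-Luc reporter and stimulated with TNF-α. Luciferase read-out of inhibition gives IC50, the mean of at least three independent experiments each with triplicates.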

NCI-H460 = experiment: Antiproliferative activity against human NCI-H460 cells after 48 hrs by MTT assay; assay type: functional, cell-based; conditions: NCI-H460, 48 h
Summary of the method: (§1)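 MTT read-out of antiproliferative activity across cancer lines HepG-2, NCI-H460, MGC-803, A549 and MG-63 and normal liver line HL-7702. IC50 given as mean ± S.D. of three separate experiments, each run in triplicate.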

MGC-803 = experiment: Antiproliferative activity against human MGC803 cells after 48 hrs by MTT assay; assay type: functional, cell-based; conditions: MGC-803, 48 h; summary of the method: as §1
A549 [2] = experiment: Antiproliferative activity against human A549 cells after 48 hrs by MTT assay; assay type: functional, cell-based; conditions: A549, 48 h; summary of the method: as §1
MG-63 = experiment: Antiproliferative activity against human MG63 cells after 48 hrs by MTT assay; assay type: functional, cell-based; conditions: MG-63, 48 h; summary of the method: as §1
[3] = target: T1, Inhibitor of NF-kappa-B kinase alpha/beta (Homo sapiens) (UniProt O14920+O15111); experiment: Inhibition of IKKalpha/beta-mediated IkappaBalpha phosphorylation in human A549 cells after 24 hrs by Western blot analysis; assay type: cell-based
Summary of the method: (§2)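 A549 cells exposed to 5, 10 and 20 µM for 24 h. Western blots probed for NF-κB, p-IκBα, IκBα and p-IKKα/β, with GAPDH as internal control. Three experiments, representative blot shown.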

Homo sapiens = species on record: Homo sapiens; experiment: Inhibition of TNF-alpha induced activation of NF-kappaB (unknown origin) assessed as reduction in DNA binding ability at 5 to 20 uM by cell based ELISA relative to TNF-alpha alone
Summary of the method: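 ELISA-type DNA-binding assay of NF-κB in TNF-α-stimulated A549 cells treated at 5, 10 and 20 µM. Compared against untreated and TNF-α-only controls. Mean ± SD, p < 0.05, three runs.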

[4] = target: T1, Inhibitor of NF-kappa-B kinase alpha/beta (Homo sapiens); experiment: Inhibition of IKKalpha/beta phosphorylation in human A549 cells up to 20 uM after 24 hrs by Western blot analysis; assay type: cell-based; summary of the method: as §2
A549 [5] = experiment: Reduction in IkappaBalpha level in human A549 cells up to 20 uM after 24 hrs by Western blot analysis; assay type: functional, cell-based; summary of the method: as §2
[6] = Growth inhibition of cisplatin-resistant human SKOV3/DDP cells after 48 hrs by MTT assay; assay type: functional; conditions: SK-OV-3, 48 h
Summary of the method: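 MTT growth inhibition in the paired ovarian lines, cisplatin-sensitive SK-OV-3 and cisplatin-resistant SK-OV-3/CDDP. IC50 given as mean ± S.D. of three separate experiments, each in triplicate.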

A549 [7] = experiment: Induction of apoptosis in human A549 cells after 24 hrs by annexin V-FITC/propidium iodide staining-based flow cytometry analysis; assay type: functional, cell-based
Summary of the method: (§3)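 A549 cells treated at 5, 10 and 20 µM for 24 h, then harvested and stained with Annexin V-FITC and PI. Flow cytometry quadrants: Q1 necrotic, Q2 late apoptotic/necrotic, Q3 early apoptotic, Q4 living. Performed three times.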

A549 [8] = experiment: Induction of apoptosis in human A549 cells assessed as early apoptotic cells at 5 uM after 24 hrs by annexin V-FITC/propidium iodide staining-based flow cytometry analysis (reference value: 1.28%); assay type: functional; summary of the method: as §3
A549 [9] = experiment: Induction of apoptosis in human A549 cells assessed as viable cells at 5 uM after 24 hrs by annexin V-FITC/propidium iodide staining-based flow cytometry analysis (reference value: 96.0%); assay type: functional; conditions: A549, 24 h, read-out: Activity; summary of the method: as §3
A549 [10] = experiment: Induction of apoptosis in human A549 cells assessed as late apoptotic cells at 10 uM after 24 hrs by annexin V-FITC/propidium iodide staining-based flow cytometry analysis (reference value: 2.20%); assay type: functional; summary of the method: as §3
A549 [11] = experiment: Induction of apoptosis in human A549 cells assessed as viable cells at 10 uM after 24 hrs by annexin V-FITC/propidium iodide staining-based flow cytometry analysis (reference value: 96.0%); assay type: functional; conditions: A549, 24 h, read-out: Activity; summary of the method: as §3
A549 [12] = experiment: Induction of apoptosis in human A549 cells assessed as early apoptotic cells at 20 uM after 24 hrs by annexin V-FITC/propidium iodide staining-based flow cytometry analysis (reference value: 1.28%); assay type: functional; summary of the method: as §3
A549 [13] = experiment: Induction of apoptosis in human A549 cells assessed as necrotic apoptotic cells at 20 uM after 24 hrs by annexin V-FITC/propidium iodide staining-based flow cytometry analysis (reference value: 0.520%); assay type: functional; summary of the method: as §3
A549 [14] = experiment: Induction of apoptosis in human A549 cells assessed as viable cells at 20 uM after 24 hrs by annexin V-FITC/propidium iodide staining-based flow cytometry analysis (reference value: 96.0%); assay type: functional; conditions: A549, 24 h, read-out: Activity; summary of the method: as §3
A549 [15] = experiment: Cell cycle arrest in human A549 cells assessed as accumulation at G1 phase at 5 uM after 24 hrs by propidium iodide staining based flow cytometry (reference value: 47.0%); assay type: functional
A549 [16] = experiment: Cell cycle arrest in human A549 cells assessed as accumulation at G2 phase at 5 uM after 24 hrs by propidium iodide staining based flow cytometry (reference value: 14.1%); assay type: functional
A549 [17] = experiment: Cell cycle arrest in human A549 cells assessed as accumulation at S phase at 5 uM after 24 hrs by propidium iodide staining based flow cytometry (reference value: 38.76%); assay type: functional
A549 [18] = experiment: Cell cycle arrest in human A549 cells assessed as accumulation at G1 phase at 10 uM after 24 hrs by propidium iodide staining based flow cytometry (reference value: 47.0%); assay type: functional
A549 [19] = experiment: Cell cycle arrest in human A549 cells assessed as accumulation at S phase at 10 uM after 24 hrs by propidium iodide staining based flow cytometry (reference value: 38.76%); assay type: functional
A549 [20] = experiment: Cell cycle arrest in human A549 cells assessed as accumulation at G1 phase at 20 uM after 24 hrs by propidium iodide staining based flow cytometry (reference value: 47.0%); assay type: functional
A549 [21] = experiment: Cell cycle arrest in human A549 cells assessed as accumulation at G2 phase at 20 uM after 24 hrs by propidium iodide staining based flow cytometry (reference value: 14.1%); assay type: functional
A549 [22] = experiment: Cell cycle arrest in human A549 cells assessed as accumulation at S phase at 20 uM after 24 hrs by propidium iodide staining based flow cytometry (reference value: 38.76%); assay type: functional
A549 [23] = experiment: Antimigratory activity against human A549 cells after 24 hrs by crystal violet staining based fluorescence microscopic analysis; assay type: functional, cell-based
Summary of the method: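 Transwell migration of A549 cells incubated at 5, 10 and 20 µM for 24 h. Performed three times, representative images shown.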

A549 [24] = experiment: Induction of mitochondrial membrane potential loss in human A549 cells at 5 to 20 uM after 24 hrs by JC-1 staining-based fluorescence microscopic analysis; assay type: functional, cell-based
Summary of the method: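 A549 cells treated at 5, 10 and 20 µM for 24 h, then loaded with JC-1 probe for 30 min. Red J-aggregate and green J-monomer fluorescence viewed by fluorescence microscopy. Three experiments.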

A549 [25] = experiment: Induction of ROS generation in human A549 cells at 5 to 20 uM after 24 hrs by DCFH-DA staining-based fluorescence microscopic analysis; assay type: functional, cell-based
Summary of the method: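 Intracellular ROS in A549 cells after 24 h incubation, using DCF-DA probe. Green cytoplasmic fluorescence viewed by fluorescence microscopy against untreated control. Three experiments.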

- IC50 [1]: 0.97 µM
- IC50 (NCI-H460): 8.28 µM
- IC50 (MGC-803): 8.73 µM
- IC50 (A549 [2]): 6.25 µM
- inhibition [3]: Dose-dependent effect
- inhibition [4]: Active
SMILES: CCOP(=O)(OCC)C(Nc1ccc(CC(=O)NCCCCNC(=O)[C@@]2(C)CC[C@]3(C)CC[C@]4(C)C(=CC(=O)[C@@H]5[C@@]6(C)CC[C@H](OC(C)=O)C(C)(C)[C@@H]6CC[C@]54C)[C@@H]3C2)cc1)c1ccc(F)cc1 (some centres undefined)
- IC50 (MG-63): 9.01 µM
- fold change (FC) (Homo sapiens): 2.3
- Activity (A549 [5]): Active
- IC50 [6]: 8.94 µM
- Activity (A549 [7]): Dose-dependent effect
- Activity (A549 [8]): 1.96%
- viability at 5 µM (A549 [9]): 86.4%
- Activity (A549 [10]): 22.6%
- viability at 10 µM (A549 [11]): 57.9%
- Activity (A549 [12]): 19.5%
- Activity (A549 [13]): 0.509%
- viability at 20 µM (A549 [14]): 40.3%
- Activity (A549 [15]): 59.91%
- Activity (A549 [16]): 0%
- Activity (A549 [17]): 40.09%
- Activity (A549 [18]): 46.5%
- Activity (A549 [19]): 43.6%
- Activity (A549 [20]): 43.02%
- Activity (A549 [21]): 2.66%
- Activity (A549 [22]): 54.32%
- Activity (A549 [23]): Dose-dependent effect
- Activity (A549 [24]): Active
- Activity (A549 [25]): Active
